As a reminder, the Ki is a measure of affinity in units of concentration, obtained from inhibition or displacement. Low readings indicate a stronger hold on the target, high ones a looser hold on the target.

SMILES strings stand for the structures. “And” between values parts separate entries of the source, which are not always exact repeats. Equal values may be shown once. Read-outs that look alike come from different tables or passages of the source.

Here are results for 7 compounds from article PMC4856055 (Journal of medicinal chemistry, 2015).

In data set [1] the test system is PSMA+ PC3 PIP and PSMA– PC3 flu xenografts. It is filed as in vivo, mice. Particulars: for PIP:blood ratio / PIP:flu ratio / PIP:kidney ratio / PIP:muscle ratio / biodistribution, PC-3 PIP tumor / biodistribution, PC-3 flu tumor / biodistribution, bladder / biodistribution, blood / biodistribution, bone / biodistribution, fat / biodistribution, heart / biodistribution, kidney / biodistribution, large intestine / biodistribution, liver / biodistribution, lung / biodistribution, muscle / biodistribution, pancreas / biodistribution, small intestine / biodistribution, spleen / biodistribution, stomach: tumor bearing mice.

Data set [2] has as its system PSMA+ PC3 PIP and PSMA– PC3 flu tumor xenografts. In words: Small animal PET or PET/CT imaging of tumor bearing mice. It is filed as in vivo.
A further data set concerns the target PSMA (Homo sapiens, UniProt Q04609). The data set is described as follows: PSMA inhibitory activity, fluorescence-based Amplex red glutamic acid. Particulars: for Ki: LNCaP cell lysates, 4 µM NAAG, Cheng-Prusoff conversion. It counts as biochemical. The procedure, abridged: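 LNCaP cell lysate was incubated with the test compound and NAAG substrate for 120 min. Glutamate released by NAAG hydrolysis was detected by a further 60 min incubation with Amplex red glutamic acid working solution, then fluorescence was read at excitation 490 nm and emission 642 nm. IC50 was taken from semilog inhibition curves and converted to Ki by Cheng-Prusoff. Assays were run in triplicate.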

Sequence of PSMA (Q04609 whole entry): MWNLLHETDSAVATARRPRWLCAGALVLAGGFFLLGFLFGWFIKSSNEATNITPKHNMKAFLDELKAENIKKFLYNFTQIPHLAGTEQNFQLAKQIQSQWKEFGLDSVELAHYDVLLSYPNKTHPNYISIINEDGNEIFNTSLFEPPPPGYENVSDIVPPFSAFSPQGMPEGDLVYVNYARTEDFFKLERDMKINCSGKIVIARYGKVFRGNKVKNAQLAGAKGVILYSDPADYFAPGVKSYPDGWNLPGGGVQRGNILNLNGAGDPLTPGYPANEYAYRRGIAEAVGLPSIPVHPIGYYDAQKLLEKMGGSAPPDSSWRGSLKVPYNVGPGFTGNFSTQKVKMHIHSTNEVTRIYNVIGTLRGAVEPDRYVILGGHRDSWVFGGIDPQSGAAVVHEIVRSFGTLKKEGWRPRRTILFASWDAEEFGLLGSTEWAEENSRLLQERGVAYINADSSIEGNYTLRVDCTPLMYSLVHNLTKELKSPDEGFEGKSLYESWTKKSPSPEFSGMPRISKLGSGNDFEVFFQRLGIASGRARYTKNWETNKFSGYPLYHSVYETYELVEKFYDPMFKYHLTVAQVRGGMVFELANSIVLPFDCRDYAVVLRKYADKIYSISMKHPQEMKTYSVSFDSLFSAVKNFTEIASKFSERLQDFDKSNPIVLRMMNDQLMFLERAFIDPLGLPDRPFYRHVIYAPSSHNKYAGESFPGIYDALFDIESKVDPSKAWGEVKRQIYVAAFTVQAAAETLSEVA

As for `O=C(O)CCC(OC(=O)NC(CCCCNC(=O)c1ccc(Br)cc1[18F])C(=O)O)C(=O)O` (stereo not shown) [[^18F]23, 4-Bromo-2-[^18F]fluorobenzoyllysineoxypentanedioic acid (OPA) carbamate], in data set [1] (0.5 h postinjection), the “PIP:blood ratio” value was 13 and 13.5; the “PIP:flu ratio” value was 28.7; the “PIP:kidney ratio” value is 0.5; the “PIP:muscle ratio” value is 93 and 93.3. In data set [1] (0.5 h postinjection), the “biodistribution, PC-3 PIP tumor” value was 63 % ID/g and 63.4 ± 7.16 % ID/g; the “biodistribution, PC-3 flu tumor” value was determined as 2.21 ± 0.19 % ID/g; the “biodistribution, bladder” value was found to be 2.84 ± 0.65 % ID/g; the “biodistribution, blood” value came out at 4.69 ± 0.33 % ID/g. For the same compound, in data set [1] (0.5 h postinjection), the “biodistribution, bone” value was 0.89 ± 0.14 % ID/g; the “biodistribution, fat” value was determined as 1.02 ± 0.12 % ID/g; the “biodistribution, heart” value came to 1.72 ± 0.31 % ID/g; the “biodistribution, kidney” value is listed as 135 ± 23.0 % ID/g. Further, in data set [1] (0.5 h postinjection), the “biodistribution, large intestine” value came to 1.35 ± 0.35 % ID/g; the “biodistribution, liver” value stood at 15.5 ± 1.57 % ID/g; the “biodistribution, lung” value is on record as 4.59 ± 0.78 % ID/g; the “biodistribution, muscle” value turned out to be 0.68 ± 0.07 % ID/g. Moreover, in data set [1] (0.5 h postinjection), the “biodistribution, pancreas” value amounted to 1.45 ± 0.15 % ID/g; the “biodistribution, small intestine” value was found to be 1.51 ± 0.71 % ID/g; the “biodistribution, spleen” value was 19.9 ± 7.80 % ID/g; the “biodistribution, stomach” value is 1.08 ± 0.07 % ID/g. Besides, in data set [1] (1 h postinjection), the “PIP:blood ratio” value was 40 and 40.3; the “PIP:flu ratio” value was determined as 69.4; the “PIP:kidney ratio” value was 0.5; the “PIP:muscle ratio” value was 208 and 208.1. Further, in data set [1] (1 h postinjection), the “biodistribution, PC-3 PIP tumor” value is on record as 64.5 ± 7.71 % ID/g; the “biodistribution, PC-3 flu tumor” value is on record as 0.93 ± 0.19 % ID/g; the “biodistribution, bladder” value came to 5.11 ± 3.57 % ID/g; the “biodistribution, blood” value is 1.60 ± 1.17 % ID/g. In data set [1] (1 h postinjection), the “biodistribution, bone” value stood at 0.48 ± 0.17 % ID/g; the “biodistribution, fat” value is listed as 0.79 ± 0.74 % ID/g; the “biodistribution, heart” value was found to be 0.79 ± 0.14 % ID/g; the “biodistribution, kidney” value is 139 ± 23.7 % ID/g. Further, in data set [1] (1 h postinjection), the “biodistribution, large intestine” value is given as 0.71 ± 0.35 % ID/g; the “biodistribution, liver” value turned out to be 11.9 ± 2.95 % ID/g; the “biodistribution, lung” value turned out to be 2.62 ± 0.30 % ID/g; the “biodistribution, muscle” value is 0.31 ± 0.05 % ID/g. For the same compound, in data set [1] (1 h postinjection), the “biodistribution, pancreas” value was found to be 0.80 ± 0.21 % ID/g; the “biodistribution, small intestine” value is recorded as 1.67 ± 0.70 % ID/g; the “biodistribution, spleen” value worked out at 9.62 ± 5.53 % ID/g; the “biodistribution, stomach” value amounted to 0.67 ± 0.18 % ID/g. Besides, in data set [1] (2 h postinjection), the “PIP:blood ratio” value was 148 and 147.6; the “PIP:flu ratio” value was determined as 233.4; the “PIP:kidney ratio” value worked out at 0.7; the “PIP:muscle ratio” value is 643 and 643.1. In addition, in data set [1] (2 h postinjection), the “biodistribution, PC-3 PIP tumor” value is recorded as 90.0 ± 13.6 % ID/g; the “biodistribution, PC-3 flu tumor” value amounted to 0.39 ± 0.01 % ID/g; the “biodistribution, bladder” value came out at 4.22 ± 1.58 % ID/g; the “biodistribution, blood” value is 0.61 ± 0.41 % ID/g. In data set [1] (2 h postinjection), the “biodistribution, bone” value was 0.20 ± 0.03 % ID/g; the “biodistribution, fat” value amounted to 0.88 ± 0.80 % ID/g; the “biodistribution, heart” value is 0.35 ± 0.07 % ID/g; the “biodistribution, kidney” value came out at 127 ± 37.1 % ID/g. In data set [1] (2 h postinjection), the “biodistribution, large intestine” value is listed as 0.51 ± 0.30 % ID/g; the “biodistribution, liver” value is reported as 6.42 ± 1.06 % ID/g; the “biodistribution, lung” value is 1.21 ± 0.14 % ID/g; the “biodistribution, muscle” value came to 0.14 ± 0.02 % ID/g. In data set [1] (2 h postinjection), the “biodistribution, pancreas” value is on record as 0.37 ± 0.07 % ID/g; the “biodistribution, small intestine” value was found to be 0.52 ± 0.17 % ID/g; the “biodistribution, spleen” value is reported as 5.69 ± 2.14 % ID/g; the “biodistribution, stomach” value is reported as 0.67 ± 0.72 % ID/g. Also, in data set [1] (4 h postinjection), the “PIP:blood ratio” value was 240 and 240.1; the “PIP:flu ratio” value is given as 461.5; the “PIP:kidney ratio” value amounted to 1.4; the “PIP:muscle ratio” value is 792 and 791.9. Also, in data set [1] (4 h postinjection), the “biodistribution, PC-3 PIP tumor” value was 74 % ID/g and 74.4 ± 9.19 % ID/g; the “biodistribution, PC-3 flu tumor” value is 0.16 ± 0.03 % ID/g; the “biodistribution, bladder” value came out at 3.30 ± 3.03 % ID/g; the “biodistribution, blood” value is 0.31 ± 0.09 % ID/g. For the same compound, in data set [1] (4 h postinjection), the “biodistribution, bone” value came to 0.09 ± 0.05 % ID/g; the “biodistribution, fat” value amounted to 0.53 ± 0.27 % ID/g; the “biodistribution, heart” value is 0.14 ± 0.08 % ID/g; the “biodistribution, kidney” value was 54.5 ± 22.2 % ID/g. Also, in data set [1] (4 h postinjection), the “biodistribution, large intestine” value is 0.81 ± 0.15 % ID/g; the “biodistribution, liver” value is 2.95 ± 1.97 % ID/g; the “biodistribution, lung” value came to 0.58 ± 0.32 % ID/g; the “biodistribution, muscle” value is reported as 0.09 ± 0.07 % ID/g. Also, in data set [1] (4 h postinjection), the “biodistribution, pancreas” value was 0.13 ± 0.03 % ID/g; the “biodistribution, small intestine” value came out at 0.23 ± 0.05 % ID/g; the “biodistribution, spleen” value turned out to be 1.68 ± 1.03 % ID/g; the “biodistribution, stomach” value is 0.12 ± 0.07 % ID/g. Moreover, the tumor/kidney ratio entry in data set [1] (at 2–4 h) was “approximately 1”. In data set [1] (mouse, in vivo), the “PSMA– PC3 flu tumor uptake” value is “no specific uptake” and the “defluorination in vivo (from bone uptake)” value was “lack of significant defluorination in vivo”. For the same compound, the “PSMA+ PC3 PIP tumor uptake on small animal PET imaging” value in data set [2] (male SCID mice with PSMA+ PC3 PIP and PSMA– PC3 flu xenografts) was “Intense and selective radiotracer uptake”. For the same compound, the “uptake in salivary glands on imaging” value in data set [2] (mouse, in vivo) was “Neither [^18F]23 nor [^18F]24 demonstrated any uptake in salivary glands”.

Turning to `O=C(O)CC[C@H](NC(=O)O[C@@H](CCCCNC(=O)c1ccc(F)cc1)C(=O)O)C(=O)O` [compound 12, (S)-2-(((((S)-1-Carboxy-5-(4-fluorobenzamido)pentyl)oxy)-carbonyl)amino)pentanedioic Acid], the “reduction in binding affinity compared to 9” value at PSMA is “more than 150 fold”.

Regarding `O=C(O)CC[C@H](OC(=O)N[C@@H](CCCCNC(=O)c1ccc(F)cc1)C(=O)O)C(=O)O` [compound 13, (S)-2-((((S)-1-Carboxy-5-(4-fluorobenzamido)pentyl)-carbamoyl)oxy)pentanedioic Acid], the “reduction in binding affinity compared to 9” value at PSMA amounted to 30 fold. The same compound showed a Ki on PSMA (Ki) of 9.2 nM.

Consider `O=C(O)CC[C@H](OC(=O)N[C@@H](CCCCNC(=O)c1ccc(Br)cc1F)C(=O)O)C(=O)O` [compound 23, (S)-2-((((S)-5-(4-Bromo-2-fluorobenzamido)-1-carboxypentyl)carbamoyl)oxy)pentanedioic Acid], for which the “decrease in potency compared with the corresponding ureas 26 and 27” value on PSMA is reported as < 10 fold. The same compound yielded a Ki on PSMA (Ki) of 0.11 nM.

With `O=C(O)CC[C@H](OC(=O)N[C@@H](CCCCNC(=O)c1ccc(I)cc1F)C(=O)O)C(=O)O` [compound 24], at PSMA, the “decrease in potency compared with the corresponding ureas 26 and 27” value is recorded as < 10 fold; the affinity, expressed as Ki, was 0.21 nM.

On to `O=C(O)CC[C@H](NC(=O)N[C@@H](CCCCNC(=O)c1ccc(Br)cc1F)C(=O)O)C(=O)O` [compound 26, (S)-2-(3-((S)-5-(4-Bromo-2-fluorobenzamido)-1-carboxypentyl)ureido)pentanedioic Acid], for which the Ki on PSMA (Ki) is 0.036 nM and 0.04 nM.

`O=C(O)CC[C@H](NC(=O)N[C@@H](CCCCNC(=O)c1ccc(I)cc1F)C(=O)O)C(=O)O` [compound 27, (S)-2-(3-((S)-5-(4-Iodo-2-fluorobenzamido)-1-carboxypentyl)ureido)pentanedioic Acid]: at PSMA (Ki), the Ki is 0.023 nM and 0.02 nM.
